# Published values collected from several papers.
# Each line is one published result; the experiments were not run side by side.
# CSF1R: Macrophage colony-stimulating factor 1 receptor (CSF1R, Homo sapiens, UniProt P07333)
# CSF1R autoinhibited: Macrophage colony-stimulating factor 1 receptor, autoinhibited (CSF1R, Homo sapiens, UniProt P07333)
Structure (SMILES),target,read-out,method,tested at,remaining binding
O=c1nc(-c2ccccn2)sc2ccccc12,CSF1R,cell-free assay,competition with immobilised ligand,1 µM,85%
COc1cnc(Nc2cccc(S(N)(=O)=O)c2)nc1N1CCN(c2ccccc2)C(=O)C1,CSF1R,binding,competition with immobilised ligand,1 µM,100%
O=C(c1ccc(Nc2nccc(-c3cc4ccccc4s3)n2)cc1)N1CCC(N2CCCC2)CC1,CSF1R autoinhibited,binding,competition with immobilised ligand,1 µM,77%
CC1CCCN1c1nccc(-c2cnn3ncccc23)n1 (stereo not drawn),CSF1R,binding,,1 µM,100%
CNC(=O)[C@@H]1CC[C@@H](n2c(-c3ccc4cnccc4c3)nc3ccc(C(=O)NCc4cccc(C(N)=O)c4)cc32)C1,CSF1R,binding,competition with immobilised ligand,1 µM,100%
CN(C)c1ncc(F)c(-c2cnn3ncccc23)n1,CSF1R autoinhibited,binding,,1 µM,69%
O=C(NCCCN1CCOCC1)c1ccc(Nc2nccc(-c3cc4ccccc4s3)n2)cc1,CSF1R,binding,competition with immobilised ligand,1 µM,50%
O=C(Nc1c[nH]nc1C(=O)NC1CCNCC1)c1cc(F)cc(F)c1,CSF1R autoinhibited,binding,competition with immobilised ligand,1 µM,90%
F[C@@H]1CCN(c2nccc(-c3cnn4ncccc34)n2)C1,CSF1R autoinhibited,binding,,1 µM,81%
C[C@@H]1CN(c2ccc3ncc(-c4ccc5[nH]nc(C6CC6)c5c4)n3n2)C[C@H](C)O1,CSF1R,binding,competition with immobilised ligand,50 nM,100%
N[C@H]1CCN(c2nccc(-c3cnn4ncccc34)n2)C1,CSF1R,binding,,1 µM,100%
CC(=O)c1c(NS(C)(=O)=O)c2cc(-c3ccc(Cl)cc3)c(-c3ccc(Cl)cc3Cl)nc2n(C)c1=O,CSF1R,cell-free assay,competition with immobilised ligand,1 µM,100%
FC(F)(F)Oc1cccc(-c2cnc3ccc(-c4ccncc4)nn23)c1,CSF1R,cell-free assay,competition with immobilised ligand,5 µM,59%
O=C(c1ccc(Nc2ncc(Cl)c(-c3cc4ccccc4s3)n2)cc1)N1CCC(N2CCCC2)CC1,CSF1R autoinhibited,binding,competition with immobilised ligand,1 µM,56%
CCN1CCN(Cc2ccc(C(=O)Nc3ccc(C)c(Oc4ccc5c(c4)CC(=O)N5)c3)cc2C(F)(F)F)CC1,CSF1R,binding,competition with immobilised ligand,1 µM,2%
COc1ncc2cc3ccccc3nc2c1C#N,CSF1R,cell-free assay,competition with immobilised ligand,5 µM,96%
C[C@@H](c1ccc(-n2cnc3c(N)ncnc32)cc1)N1CCc2nn(C)c(Cc3ccccc3)c2C1=O,CSF1R,binding,competition with immobilised ligand,0.1 µM,100%
Nc1ncc2c(n1)-c1c([nH]c3ccc(C#CC4CC4)cc13)CCCC2,CSF1R autoinhibited,binding,competition with immobilised ligand,1 µM,85%
Cc1cnc(Nc2ccc(C(=O)N3CCC(N4CCCC4)CC3)cc2)nc1-c1cc2ccccc2s1,CSF1R,binding,competition with immobilised ligand,1 µM,12%
CS(=O)(=O)N1CCCC(NC(=O)[C@H](CCC2CCCCC2)NC(=O)c2ccc(CNc3ncnc4c3nnn4-c3ccccc3)cc2)C1 (stereo partly drawn),CSF1R autoinhibited,cell-free assay,competition with immobilised ligand,0.1 µM,100%
CN(C)c1nccc(-c2cnn3ncccc23)n1,CSF1R,binding,,1 µM,100%
O=C(NCCCN1CCOCC1)c1ccc(Nc2ncc(Cl)c(-c3ccc(Cl)s3)n2)cc1,CSF1R autoinhibited,binding,competition with immobilised ligand,1 µM,42%
CCC(=O)N[C@H]1CC[C@@H](C(=O)N(C)c2ccc(-c3nc4ccccc4o3)cc2)C1,CSF1R autoinhibited,cell-free assay,competition with immobilised ligand,1 µM,56%
C=CC(=O)N1CCC(C(=O)NCC(=O)N2CCN(c3nc(-c4cnc(N)nc4C(F)F)nc(N4CCOCC4)n3)CC2)CC1,CSF1R,binding,competition with immobilised ligand,1 µM,77%
O=C(c1ccc(Nc2ncc(Cl)c(-c3ccc(Cl)s3)n2)cc1)N1CCC(N2CCCC2)CC1,CSF1R autoinhibited,binding,competition with immobilised ligand,1 µM,17%
O=C(Nc1ccc(Oc2ccc(F)cc2)cc1)N1CCc2ncccc2[C@H]1c1ccc(F)cc1,CSF1R autoinhibited,cell-free assay,competition with immobilised ligand,1 µM,95%
c1cnn2ncc(-c3ccnc(N4CCC45COC5)n3)c2c1,CSF1R autoinhibited,binding,,1 µM,64%
CC(=O)Nc1c(C(C)=O)c(=O)n(C)c2nc(-c3ccc(Cl)cc3Cl)c(-c3ccc(Cl)cc3)cc12,CSF1R,cell-free assay,competition with immobilised ligand,1 µM,100%
c1cncc(-c2cccc(Nc3nccc(NC4CCCCC4)n3)c2)c1,CSF1R,binding,competition with immobilised ligand,10 µM,0.15%
CN(CCCC(F)(F)F)c1nccc(-c2cnn3ncccc23)n1,CSF1R,binding,,1 µM,93%
COc1cnc(Nc2cccc(S(N)(=O)=O)c2)nc1N1CCN(c2ccccc2)CC1,CSF1R autoinhibited,binding,competition with immobilised ligand,1 µM,99%
CC(=O)N1CCC(c2ccc(C(=O)NC3=NCCN3)cc2C(F)(F)F)CC1,CSF1R,cell-free assay,competition with immobilised ligand,1 µM,100%
O=C(NCC1CCOCC1)c1n[nH]cc1NC(=O)c1c(F)cccc1F,CSF1R autoinhibited,binding,competition with immobilised ligand,1 µM,62%
CO[C@@H](C)c1c(Nc2ccc([C@@H](N(C)C(=O)C3CCS(=O)(=O)CC3)C(F)(F)F)cc2)cnc2cc(Cl)nn12,CSF1R,cell-free assay,competition with immobilised ligand,1 µM,72%
Cc1nc(NC(=O)N2CCC[C@H]2C(N)=O)sc1-c1ccnc(C(C)(C)C(F)(F)F)c1,CSF1R,binding,competition with immobilised ligand,10 µM,68%
C[C@H]1CCN(c2nccc(-c3cnn4ncccc34)n2)C1,CSF1R,binding,,1 µM,100%
